Measured values gathered from unrelated publications.
Protocols differ between the studies behind these lines.
PTGS1: Prostaglandin G/H synthase 1 (PTGS1, Ovis aries, UniProt P05979)
MARK1: Serine/threonine-protein kinase MARK1 (MARK1, Homo sapiens, UniProt Q9P0L2)
TAF1L BD1: Transcription initiation factor TFIID subunit 1-like, BD1 (TAF1L, Homo sapiens, UniProt Q8IZX4)

| SMILES | target | test | conditions | endpoint | value |
| --- | --- | --- | --- | --- | --- |
| NS(=O)(=O)c1ccc(Nc2nc(-c3ccc(F)cc3)c3ccccc3n2)cc1 | Transcription initiation factor TFIID subunit 1-like, BD2 (TAF1L, Homo sapiens, UniProt Q8IZX4) | binding, competition with immobilised ligand | 1 µM | remaining binding | 77% |
| CCCOc1ccc(OC)c(F)c1C(=O)c1ccc(C(=O)N[C@@H]2CNC[C@H]2NC(=O)c2ccc3[nH]ncc3c2)cc1 | Serine/threonine-protein kinase MRCK alpha (CDC42BPA, Homo sapiens, UniProt Q5VT25) | enzyme activity, inhibitor | 10 µM | remaining activity | -3% |
| Cc1cnc(Nc2ccc(OCCN3CCCC3)cc2)nc1Nc1cccc(S(=O)(=O)NC(C)(C)C)c1 | Transcription initiation factor TFIID subunit 1, BD2 (TAF1, Homo sapiens, UniProt P21675) | thermal stability, DSF | 10 µM | ΔTm | 0.28 °C |
| C#CCNC(=O)c1ccccc1SC(C)=O | PTGS1 | enzyme activity, inhibitor | – | kinact | 0.000417 s⁻¹ |
| NS(=O)(=O)c1ccc(CNc2ccnc(Nc3cccc(CN4CCOCC4)c3)n2)cc1 | MARK1 | enzyme activity, inhibitor, radiometric | 1 µM | remaining activity | 102% |
| CCCCC#CCNC(=O)c1ccccc1SC(C)=O | PTGS1 | enzyme activity, inhibitor, mass spectrometry | – | kinact | 0.0367 s⁻¹ |
| Cc1cc2c(cc1N1C(=O)c3cccc4c(Cl)ccc(c34)C1=O)n(C)c(=O)n2C | TAF1L BD1 | thermal stability, DSF | 10 µM | ΔTm | -0.2 °C |
| COc1cc(Cl)c(C(=O)N[C@@H](CN[C@H]2CC[C@@H](N)CC2)Cc2ccc(C#N)cc2)cc1-c1ccc(CN[C@H](C)c2ccc(C)cc2)o1 | Transcription initiation factor TFIID subunit 1-like (TAF1L, Homo sapiens, UniProt Q8IZX4) | enzyme activity, inhibitor | 1 µM | remaining activity | 96% |
| Oc1ccc(-c2nc(-c3ccncc3)c(-c3ccc(F)cc3)[nH]2)cc1 | TAF1L BD1 | thermal stability, DSF | 10 µM | ΔTm | 0.17 °C |
| Nc1ncnc2occ(-c3ccc(NC(=O)Nc4cc(C(F)(F)F)ccc4F)cc3)c12 | Mitogen-activated protein kinase kinase kinase 6 (MAP3K6, Homo sapiens, UniProt O95382) | cell-free assay, inhibitor | 20 µM | remaining signal | 20% |
| Cc1nn(CC(F)(F)F)cc1Nc1nccc(NCCCNC(=O)C2CCC2)n1 | MARK1 | enzyme activity, inhibitor, radiometric | 1 µM | remaining activity | 108% |
| CCCCCCNC(=O)c1ccccc1SC(C)=O | PTGS1 | enzyme activity, inhibitor | – | kinact | 0.00035 s⁻¹ |
| C[S+]([O-])c1ccc(-c2nc(-c3ccncc3)c(-c3ccc(F)cc3)[nH]2)cc1 (centres unmarked) | Bromodomain adjacent to zinc finger domain protein 2B, bromodomain (BAZ2B, Homo sapiens, UniProt Q9UIF8) | thermal stability, DSF | 10 µM | ΔTm | 0.21 °C |
| O=C(NCCCNc1nc(Nc2cccc(NC(=O)N3CCCC3)c2)ncc1Br)C1CCC1 | Mitogen-activated protein kinase kinase kinase 9 (MAP3K9, Homo sapiens, UniProt P80192) | enzyme activity, inhibitor, radiometric | 1 µM | remaining activity | 0% |
